# Rows were chosen to be rich in hits. Some 3.3% of all compounds tested hit in one or more screens of this group.
# SENP7 block: blocks the human protease SENP7 | recombinant SENP7, Z-RLRGG-aminoluciferin luminescence, 40 min | inhibition, % at 5 µM | actives 1.5% (n = 330,000);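 active = inhibition above about 50% at the single test dose, limit read from the data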;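 note: plate controls were DMSO with enzyme for no effect and no enzyme buffer wells for full effect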
# Target sequence (Q9BQF6 706-1050 limits assumed): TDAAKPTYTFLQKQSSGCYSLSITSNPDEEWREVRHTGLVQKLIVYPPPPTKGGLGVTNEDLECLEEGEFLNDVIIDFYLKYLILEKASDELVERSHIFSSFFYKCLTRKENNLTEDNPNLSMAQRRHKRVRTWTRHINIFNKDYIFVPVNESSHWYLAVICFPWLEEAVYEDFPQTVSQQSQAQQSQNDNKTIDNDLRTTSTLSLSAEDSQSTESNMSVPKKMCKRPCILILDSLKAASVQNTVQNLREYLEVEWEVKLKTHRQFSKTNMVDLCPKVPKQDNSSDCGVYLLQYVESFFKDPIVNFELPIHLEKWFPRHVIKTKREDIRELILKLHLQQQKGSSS
# CendR NRP1 mod: NRP-1/CendR interaction modulation. FAM-RPARPAR peptide binding to NRP-1, fluorescence polarization. inhibition, % at 25 µM. actives 0.85% (n = 360,000). AID 602438;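 active = inhibition or corrected inhibition above about 18%, plus a signal ratio from 0.5 to 1.5, limit read from the data, passing the limit was not always enough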
# SENP8 block-1: SENP8 protease inhibition; inhibition, % at 10 µM; purified SENP8, Z-RLRGG-aminoluciferin cleavage, luminescence; actives 1.2% (n = 330,000); AID 2540; Q96LD8; in the data active = inhibition above about 50%
# SENP8 block-2: blocks human SENP8 cleavage of Nedd8 substrate; Q96LD8; inhibition, % at 20 µM; AID 602440; actives 0.64% (n = 360,000); recombinant SENP8, Nedd8 substrate fluorescence; in the data active = inhibition mostly above about 40%, no sharp cut-off; inactive = mostly below about 27%
# SENP6 block: blocks the human protease SENP6; Q9GZR1; Recombinant SENP6 catalytic domain, aminoluciferin luminescence; inhibition, % at 10 µM; actives 1.8% (n = 330,000); AID 2599;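 active = inhibition above about 50% at the single tested dose, limit read from the data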;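 note: plate controls were DMSO wells with enzyme for no effect and DMSO wells lacking enzyme for full effect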
# SENP1 inh: inhibitors of human SENP1 SUMO protease catalytic domain | Q9P0U3 | recombinant SENP1 catalytic domain, CyPet-SUMO1-YPet FRET cleavage | inhibition, % at 10 µM | actives 0.21% (n = 360,000) | AID 624204;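 active = inhibition at least 30% at 10 µM, raw YFP signal under a set limit, fluorescence ratio 0.5 to 1.5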;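 note: 0% = enzyme with DMSO and 100% = no enzyme wells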
#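 Compound: 10 µM single point, 0.5% DMSO; Test system: hSENP1 catalytic domain, recombinant; Timing: 50 min reaction at room temperature; Technique: FRET, CFP and YFP emission; Control set: no-enzyme wells low, DMSO-plus-enzyme wells high control.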
# SENP8 conf: human SENP8 inhibition, confirmed | shares compounds with SENP7 block | Recombinant SENP8, Z-RLRGG-aminoluciferin luminescence, 60 min | inhibition, % at 12.5 µM | actives 40% (n = 6,200) | AID 488912;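 active = mean inhibition across replicates above about 50%, limit read from the data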
# SENP6 confirm: confirmation of human SENP6 protease inhibitors. shares compounds with SENP7 block. recombinant SENP6, Z-RLRGG-aminoluciferin luminescence. inhibition, % at 12.5 µM. actives 58% (n = 6,200)
# SENP7 conf: human SENP7 inhibition, confirmed; shares compounds with SENP7 block; recombinant SENP7, Z-RLRGG-aminoluciferin luminescence, 40 min; inhibition, % at 12.5 µM; actives 69% (n = 6,200); AID 488917
# Casp3 select: caspase-3 inhibition (SENP selectivity assay) | shares compounds with SENP7 block | purified caspase-3, Z-DEVD-aminoluciferin luminescence, 60 min | inhibition, % at 12.5 µM | actives 60% (n = 6,200) | AID 488918;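 active = mean inhibition above about 50%, limit read from the data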;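 note: plate controls were enzyme with DMSO for no effect and wells without caspase-3 for full effect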
# Target sequence (P42574 28-227 limits assumed): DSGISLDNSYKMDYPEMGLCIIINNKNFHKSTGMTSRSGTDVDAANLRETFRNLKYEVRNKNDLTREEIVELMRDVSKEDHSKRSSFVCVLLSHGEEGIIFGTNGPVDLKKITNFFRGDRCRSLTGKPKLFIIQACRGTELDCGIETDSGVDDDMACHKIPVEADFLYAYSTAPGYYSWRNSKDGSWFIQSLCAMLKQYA
# SENP luc ctr: counter-screen for SENP inhibitors: luminescence interference; shares compounds with SENP7 block; Pre-incubated SENP8/Z-RLRGG-aminoluciferin, luciferase luminescence interference; inhibition, % at 12.5 µM; actives 39% (n = 6,200); AID 488919;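 active = mean inhibition above about 50% when retested at one dose, limit read from the data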;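 note: plate controls were DMSO wells with completed reaction for no effect and substrate without enzyme for full effect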
# * = called active by the depositor; i = inactive; nt = no result shown.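 Rule for the calls, unless noted: active = mean inhibition above about 50% in the one-dose retest (limit read from the data); inactive = the rest.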
SMILES,SENP7 block,CendR NRP1 mod,SENP8 block-1,SENP8 block-2,SENP6 block,SENP1 inh,SENP8 conf,SENP6 confirm,SENP7 conf,Casp3 select,SENP luc ctr
COc1cc2c(C#N)c(N3CCc4ccccc4C3)nc(N)c2c(N)n1,38,1,80*,-265,83*,-25,8,30,19,5,3
O=C1c2ccccc2C(=O)N1CCN1CCOCC1,9,-4,-4,6,-20,1,nt,nt,nt,nt,nt
O=C(NC1CCCCC1)C(c1cc2ccccc2o1)N1CCOCC1 (configuration not stated),nt,3,nt,30,nt,2,nt,nt,nt,nt,nt
CC(C)Cc1cc(C(=O)Nc2cccnc2)no1,52*,5,31,6,48,4,45,43,76*,79*,55*
c1ccc(Nc2nnc(-c3cccnc3)s2)cc1,87*,0,72*,-308,80*,3,9,14,13,27,29
C/C(=N\Nc1cccc2cccnc12)c1ccccc1O,88*,-5,77*,-6,82*,-5,7,18,22,25,3
CC(C)NC(=O)OC1CC2CC1[C@H]1CCCCN1C2=O (some centres not stated),nt,6,nt,9,nt,0,nt,nt,nt,nt,nt
Oc1c(/C=N/Nc2cccc3cccnc23)ccc2ccccc12,15,-12,37,-98,52*,-26,20,13,12,10,5
Nc1ncnc(Nc2ccccc2)n1,-11,6,-11,4,-20,0,nt,nt,nt,nt,nt
OCCN(Cc1ccccn1)Cc1ccccn1,nt,4,nt,-6,nt,-4,nt,nt,nt,nt,nt
O=C1NC(=O)/C(=C\c2ccc(OCc3cnc(Cl)s3)cc2)S1,3,-1,29,-6,35,1,nt,nt,nt,nt,nt
Cc1ccc(-c2nc(-c3cccnc3)no2)c(C)c1,46,7,24,30,-10,0,nt,nt,nt,nt,nt
CCOC(=O)c1sc(NC(=O)c2cccs2)cc1C,91*,14,66*,-52,83*,2,28,75*,98*,81*,10
O=C1NC(=O)C2(CCCCC2)N1,nt,-16,nt,15,nt,2,nt,nt,nt,nt,nt
CCN(CC)C(=O)C1=C(C)N(Cc2ccc(C(C)(C)C)cc2)C(=O)C(CC(=O)NCC2CCCCC2)C1 (configuration not stated),nt,-7,nt,10,nt,0,nt,nt,nt,nt,nt
Cc1cc(C)n(CC(O)Cn2c3ccc(Cl)cc3c3cc(Cl)ccc32)c(=O)n1 (configuration not stated),95*,-10,-7,4,-9,5,2,4,7,-2,2
CCCC(=O)Nc1c(-c2ccccc2)[nH][nH]c1=O,nt,5,nt,30,nt,1,nt,nt,nt,nt,nt
CCCCn1nnnc1C1(C)CCC(=O)N1Cc1cc(OC)ccc1OC (configuration not stated),nt,-3,nt,8,nt,0,nt,nt,nt,nt,nt
Cc1ccc(N/C=C/C(=O)c2ccccc2)cc1Br,83*,5,45,-153,63*,-98,4,4,6,23,11
CC(=O)Nc1cc(-c2ccccc2Cl)cn2c(-c3ccc(S(C)(=O)=O)cc3)cnc12,nt,-1,nt,i,nt,-7,nt,nt,nt,nt,nt
Cc1cccc(/C=C2\CCC(=C3SCCCS3)C2=O)c1,92*,4,93*,17,91*,-6,20,22,5,23,-6
Cc1ccc(/C=C2\OC(=O)c3ccccc32)cc1,86*,-6,56*,-190,68*,-22,0,15,25,30,11
CSc1ccccc1-c1nnc(-c2ccc(Cl)cc2Cl)o1,35,5,-22,-497,-17,1,nt,nt,nt,nt,nt
Cc1nc(Nc2nc3ccccc3o2)nc(C)c1C,63*,1,47,13,58*,0,8,52*,87*,80*,20
COCC(=O)N[C@H]1C=C[C@@H](CC(=O)OC)O[C@@H]1CO,nt,12,nt,20,nt,1,nt,nt,nt,nt,nt
SMILES,SENP7 block,CendR NRP1 mod,SENP8 block-1,SENP8 block-2,SENP6 block,SENP1 inh,SENP8 conf,SENP6 confirm,SENP7 conf,Casp3 select,SENP luc ctr
CN(CC(=O)NCc1ccccc1Cl)CC(=O)Nc1cccc(F)c1,2,5,5,7,-2,-2,nt,nt,nt,nt,nt
O=C(/C=C/c1ccccc1Cl)Nc1ccccc1,99*,9,96*,22,97*,0,8,99*,103*,94*,95*
COc1ccc(-c2cn3nc(SCC(=O)NC4CCCCC4)ccc3n2)cc1,61*,-5,14,-382,18,-45,-14,-9,18,20,7
COc1ccc(N(CC(=O)NCc2ccc3c(c2)OCO3)S(=O)(=O)c2ccc(O)c(C(=O)O)c2)cc1,nt,-9,nt,-270,nt,-2,nt,nt,nt,nt,nt
COc1ccc2c(c1)C1OCCC1C(c1ccco1)N2 (configuration not stated),42,4,56*,-460,-3,-8,64*,64*,91*,88*,75*
COc1ccccc1N1CCN(c2ccc(-c3ccccc3)nn2)CC1,-3,-4,95*,13,94*,-1,79*,89*,98*,90*,22
O=C(Nc1ccccc1N1CCCC1)c1ccc(Br)o1,6,-15,-5,4,-19,-4,nt,nt,nt,nt,nt
O=C(Nc1nc2c(s1)CCCC2)c1ccc(Br)o1,88*,9,86*,-40,91*,-3,90*,91*,99*,91*,87*
CNC[C@@H]1OCc2cnnn2CCCC(=O)N([C@H](C)CO)C[C@H]1C,nt,-6,nt,15,nt,5,nt,nt,nt,nt,nt
CC(=O)Nc1cc([N+](=O)[O-])ccc1N1CCOCC1,3,8,5,16,-5,-1,nt,nt,nt,nt,nt
O=C(NC1=NCCS1)C1COc2ccccc2O1 (configuration not stated),85*,8,64*,21,82*,2,77*,76*,95*,94*,85*
N=C1SCC(=O)N1c1nc(-c2ccccc2)cs1,87*,-1,89*,10,96*,-3,-5,4,-6,42,-5
C#CCN1C(=O)S/C(=C\c2ccc(-c3ccc(Cl)c(C(=O)O)c3)o2)C1=O,21,-51,49,-167,70*,-28,74*,74*,82*,32,40

# Screening data as filed in PubChem.
